Measurements: article PMC7814360 (Investigative Ophthalmology & Visual Science, 2021)
Ends that are not written are not given here.

Key:
HRECs [1] = test: Cell migration; assay type: cell-based, human; conditions: 25 ng/mL VEGF; 200 µM H-KI20 or H-KI20S, or 12.5 mg/mL bevacizumab; 12 hours; three independent assays
HRECs [2] = test: Tube formation assay on Matrigel; assay type: cell-based, human; conditions: 25 ng/mL VEGF, three independent assays
Summary of the method: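 About 2 × 10^4 HRECs were seeded on Matrigel-precoated wells, with or without 25 ng/mL VEGF, alongside test peptides or Avastin. Incubation was at 37°C for four hours per methods (three hours per legend). Three random fields per well were photographed, and total tube length and branch points were quantified by ImageJ. Three independent assays; means ± SEM.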

HRECs [3] = test: Cellular uptake, flow cytometry quantitative analysis; assay type: in vitro ADME, human; conditions: 200 µM, three independent assays
Summary of the method: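 HRECs were seeded at 1 × 10^6 on a 30-mm plate. At confluence they were exposed to FITC-labeled test peptide at 200 μM in complete medium for 30 min, 1, 6, 12 and 24 h. Cells were washed, trypsinized, resuspended in PBS and kept dark. FITC-positive cell number and mean fluorescence intensity were read by flow cytometry. Three independent assays; means ± SEM.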

JNK2 = JNK2 (Homo sapiens, UniProt P45984); test: Surface plasmon resonance; assay type: binding
Summary of the method: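 SPR was run on a Biacore T200. The chip was conditioned with 500 mM EDTA and 100 mM NaOH. Recombinant human JNK2 at 27.5 μg/mL was captured on an NTA chip at 10 μL/min. Serial peptide concentrations were injected in PBS with 0.05% Tween-20, pH 7.4, at 25°C (association 120 s, dissociation 180 s). Double reference subtraction was applied, then a global Langmuir 1:1 fit.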

[4] = Quantification of H-KI20 in ocular tissues after topical instillation; assay type: in vivo; conditions: mouse CNV model, 0.5, 1 and 3 hours after topical instillation, PRM
Summary of the method: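 Choroidal neovascularization was induced in adult C57BL/6J mice with four 532-nm laser burns (100 ms, 50 μm, 120 mW) around the optic disc. On day 7, 6 μL of FITC-labeled test peptide (2 mM) was instilled topically six times at 10-min intervals (n = 3 per group). At 0.5, 1 and 3 h, sclera–choroid–RPE complex and retina were trypsin-digested. A 100 ng/mL stable-isotope-labeled internal standard was spiked in, and samples were quantified by nano-UPLC–Orbitrap PRM.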

[5] = Stability assay of H-KI20 in aqueous solutions; assay type: physicochemical; conditions: 200 µg/mL, HPLC
HRECs [6] = test: Cytotoxicity, MTS; assay type: cell-based, human; conditions: H-KI20 at different concentrations; three independent assays
Summary of the method: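 HRECs were seeded in 96-well plates at […]. They were treated with VEGF or test peptide, and viability was read by MTS following the manufacturer's protocol.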

HRECs [7] = test: High-content image analysis, cell roundness; assay type: cell-based, human; conditions: H-KI20 alone, 30 hours, Operetta HCA, interval 0.5 h
Summary of the method: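 About 3 × 10^4 HRECs/well were plated in 12-well plates and allowed to attach overnight. Test compound was added 2 h before imaging. Cells were imaged live in an Operetta high-content system for […] at 0.5-h intervals. Roundness is a shape index normalized to 1.0 for a perfect circle, decreasing for elongated or irregular cells.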

retina = test: Histologic examination of retina after intravitreal injection; assay type: in vivo, mouse; conditions: 50 or 75 mM H-KI20 intravitreal, five days later, mice
[8] = system: cornea neovascularization; conditions: topical application of high concentrations; cited from earlier work

Chain of JNK2 (P45984 whole entry): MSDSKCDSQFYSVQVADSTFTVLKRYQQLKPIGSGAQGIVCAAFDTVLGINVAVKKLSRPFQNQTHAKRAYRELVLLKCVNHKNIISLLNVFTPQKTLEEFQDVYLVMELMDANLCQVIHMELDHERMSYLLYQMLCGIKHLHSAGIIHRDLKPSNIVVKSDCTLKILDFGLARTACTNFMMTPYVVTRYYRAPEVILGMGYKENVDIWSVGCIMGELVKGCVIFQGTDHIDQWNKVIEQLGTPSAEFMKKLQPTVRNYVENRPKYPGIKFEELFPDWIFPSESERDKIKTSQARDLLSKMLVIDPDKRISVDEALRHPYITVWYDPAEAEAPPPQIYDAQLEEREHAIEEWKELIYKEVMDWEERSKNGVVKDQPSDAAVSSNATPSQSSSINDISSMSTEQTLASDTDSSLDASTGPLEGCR

Which results are given for Bevacizumab [Avastin]?
migration of VEGF-stimulated HRECs (wound closure) (HRECs [1]): inhibited the migration of cells significantly; VEGF-induced tube formation (tube length and branch points) (HRECs [2]): significantly inhibited

For “FITC-H-KI20: FITC-labeled H-KI20 used to test cellular permeability (IIGKGRSYKGTVSITKSGIK; also: FITC-labeled, site not given here)”, which “mean fluorescence intensity (MFI) compared with untreated cells” value (HRECs [3]; 30 minutes) is on record?
Its value is 217 fold.

What about the “MFI after 24 hours compared with that after 30 minutes” value (HRECs [3]; 24 hours vs 30 minutes) of the same substance?
The value was 3.67 fold.

Which Kd (JNK2) does the source give for IIGKGRSYKGTVSITKSGIK [H-KI20] here?
Its Kd is 83.7 µM.

And the “persistence of concentration in ocular tissues after topical instillation” value [4]?
Its value is “maintained for at least three hours”.

What about the “stability at 4°C compared with 37°C” value ([5]; BSS, PBS and HBS, n = 4 or 5) of the same substance?
The value was “more stable”.

And the “stability in H2O and PBS” value ([5]; H2O and PBS pH 7.4, 37°C, incubation for 24 or 48 hours)?
The value was “partially degraded”.

And the “cytotoxicity / proliferation of HRECs (MTS)” value (HRECs [6])?
The value was “no effect on the proliferation of HRECs”.

And the cell roundness (HRECs [7])?
The cell roundness was “no effect on the roundness of cells”.

And the “retinal histology (HE) after intravitreal injection” value (retina)?
Its value is “All layers of the retina were normal and intact, without edema or inflammatory or immune reactions”.

And the “cell ultrastructure of cornea and conjunctiva” value [8]?
Its value is “no effect on the cell ultrastructure of cornea and conjunctiva”.
